Active and inactive are the calls of the source. No cut-off for these calls is given here.
Columns and labels:
[1] = target: Proto-oncogene tyrosine-protein kinase Src (Homo sapiens) (UniProt P12931); assay: Inhibition of Src (unknown origin) assessed as residual activity at 10 uM relative to control
Method in brief: (§1)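 Abl and Src kinase activity measured by an outside service with compounds at 10 μM; activity reported relative to control.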

[2] = target: Beta-secretase 1 (Mus musculus) (UniProt P56818); assay: Inhibition of BACE1 in mouse N2a695 cells assessed as reduction in Abeta40 production at 5 uM pretreated with BACE IV for 1 hr and measured after 5 hrs by ELISA; format: cell-based
Chain of Beta-secretase 1 (Mus musculus) (P56818 whole entry): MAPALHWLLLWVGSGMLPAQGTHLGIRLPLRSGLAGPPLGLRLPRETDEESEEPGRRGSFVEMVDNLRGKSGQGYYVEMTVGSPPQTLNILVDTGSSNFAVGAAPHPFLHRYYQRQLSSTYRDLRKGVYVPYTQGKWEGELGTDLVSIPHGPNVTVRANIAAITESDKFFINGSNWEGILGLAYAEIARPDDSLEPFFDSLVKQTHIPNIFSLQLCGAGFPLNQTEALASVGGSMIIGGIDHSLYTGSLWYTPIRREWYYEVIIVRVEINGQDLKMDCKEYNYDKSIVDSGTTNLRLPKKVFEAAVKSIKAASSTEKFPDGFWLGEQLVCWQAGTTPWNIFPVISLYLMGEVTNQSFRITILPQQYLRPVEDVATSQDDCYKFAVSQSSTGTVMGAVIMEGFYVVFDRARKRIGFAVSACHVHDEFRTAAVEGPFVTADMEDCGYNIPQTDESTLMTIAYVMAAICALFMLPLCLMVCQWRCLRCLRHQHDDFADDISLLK
Method in brief: (§2)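 N2a695 cells preincubated 1 h with DMSO or 0.5 μM BACE IV, then given fresh medium containing 5 μM compound. Aβ40 and Aβ42 measured by human Aβ ELISA as percent of DMSO or BACE IV-pretreated DMSO control. Duplicate or triplicate wells; average of three independent experiments.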

[3] = target: Beta-secretase 1 (Mus musculus) (UniProt P56818); assay: Inhibition of BACE1 in mouse N2a695 cells transfected with human APP-FL assessed as reduction in Abeta42 production at 10 uM incubated for 5 hrs by ELISA; format: cell-based
Method in brief: (§3)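 N2a cells transfected with human APP-FL or APP-C99 treated with compounds at 10 μM. Aβ40 and Aβ42 in supernatants measured by ELISA; controls were BACE inhibitor MK8931 0.5 μM and γ-secretase inhibitor DAPT 1 μM.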

[4] = target: Beta-secretase 1 (Mus musculus) (UniProt P56818); assay: Inhibition of BACE1 in mouse N2a695 cells assessed as reduction in Abeta42 production at 10 uM incubated for 5 hrs by ELISA relative to control; format: cell-based
Method in brief: (§4)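 N2a695 cells treated with compound (10 μM, or 20 μM for reference compound). Aβ42 in cell supernatant measured by human Aβ ELISA.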

[5] = target: Beta-secretase 1 (Mus musculus) (UniProt P56818); assay: Inhibition of BACE1 in mouse N2a695 cells assessed as reduction in Abeta40 production transfected with human APP-FL at 10 uM incubated for 5 hrs by ELISA; format: cell-based; method in brief: as §3
Homo sapiens [6] = species on record: Homo sapiens; assay: Inhibition of Abl (unknown origin) assessed as residual activity at 10 uM relative to control; method in brief: as §1
[7] = target: Beta-secretase 1 (Mus musculus) (UniProt P56818); assay: Inhibition of BACE1 in mouse N2a695 cells assessed as reduction in Abeta40 production at 10 uM incubated for 5 hrs by ELISA relative to control; format: cell-based
[8] = target: Beta-secretase 1 (Mus musculus) (UniProt P56818); assay: Inhibition of BACE1 in mouse N2a695 cells assessed as reduction in Abeta40 production transfected with human APP-C99 at 10 uM incubated for 5 hrs by ELISA; format: cell-based; method in brief: as §3
[9] = Cytotoxicity against mouse N2a695 cells assessed as reduction in cell viability at 10 uM incubated for 24 hrs by MTT assay; format: cell-based
Method in brief: (§5)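 Viability of N2a cells by MTT assay after 5 h and 24 h incubation with compound (10 μM; one comparator at 1 μM), scored as number of viable cells.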

[10] = Cytotoxicity against mouse N2a695 cells assessed as reduction in cell viability at 10 uM incubated for 5 hrs by MTT assay; format: cell-based; method in brief: as §5
[11] = target: Beta-secretase 1 (Mus musculus) (UniProt P56818); assay: Inhibition of BACE1 in mouse N2a695 cells assessed as reduction in Abeta42 production at 5 uM pretreated with BACE IV for 1 hr and measured after 5 hrs by ELISA; format: cell-based; method in brief: as §2
[12] = target: Beta-secretase 1 (Mus musculus) (UniProt P56818); assay: Inhibition of BACE1 in mouse N2a695 cells transfected with human APP-C99 assessed as reduction in Abeta42 production at 10 uM incubated for 5 hrs by ELISA; format: cell-based; method in brief: as §3
[13] = target: Beta-secretase 1 (Mus musculus) (UniProt P56818); assay: Inhibition of BACE1 in mouse N2a695 cells assessed as reduction in Abeta40 production at 10 uM incubated for 6 hrs by ELISA; format: cell-based
Mus musculus = species on record: Mus musculus; assay: Inhibition of Abeta42 production in mouse N2a695 cells at 20 uM incubated for 5 hrs by ELISA; format: functional, cell-based; method in brief: as §4
[14] = target: Beta-secretase 1 (Mus musculus) (UniProt P56818); assay: Inhibition of BACE1 in mouse N2a695 cells assessed as reduction in Abeta40 production at 20 uM incubated for 5 hrs by ELISA; format: cell-based
[15] = Cytotoxicity against mouse N2a695 cells assessed as reduction in cell viability at 1 uM incubated for 5 and 24 hrs by MTT assay; format: cell-based; method in brief: as §5
[16] = target: Proto-oncogene tyrosine-protein kinase Src (Homo sapiens) (UniProt P12931); assay: Inhibition of Src (unknown origin) assessed as residual activity at 1 uM relative to control
Homo sapiens [17] = species on record: Homo sapiens; assay: Inhibition of Abl (unknown origin) assessed as residual activity at 1 uM relative to control

Chain of Proto-oncogene tyrosine-protein kinase Src (Homo sapiens) (P12931 2-536 limits assumed): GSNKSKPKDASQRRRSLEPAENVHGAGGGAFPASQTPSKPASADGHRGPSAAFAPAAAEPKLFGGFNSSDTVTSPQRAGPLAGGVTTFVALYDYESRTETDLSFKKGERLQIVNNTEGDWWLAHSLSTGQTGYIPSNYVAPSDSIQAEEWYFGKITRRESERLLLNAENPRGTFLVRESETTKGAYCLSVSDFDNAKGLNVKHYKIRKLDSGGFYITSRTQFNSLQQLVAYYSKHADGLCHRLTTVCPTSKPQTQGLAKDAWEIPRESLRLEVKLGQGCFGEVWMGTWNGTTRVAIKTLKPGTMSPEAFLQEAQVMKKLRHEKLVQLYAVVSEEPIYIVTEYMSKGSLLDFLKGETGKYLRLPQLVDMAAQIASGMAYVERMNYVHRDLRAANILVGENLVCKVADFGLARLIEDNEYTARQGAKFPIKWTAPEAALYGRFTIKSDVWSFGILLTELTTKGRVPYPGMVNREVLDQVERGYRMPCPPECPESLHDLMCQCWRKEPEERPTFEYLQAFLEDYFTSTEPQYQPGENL

| Compound | Activity [1] | inhibition [4] | Activity (Homo sapiens [6]) | inhibition [7] | inhibition [13] | Activity [9] | Activity [10] | also measured |
| --- | --- | --- | --- | --- | --- | --- | --- | --- |
| Cn1c(=O)c(-c2c(Cl)cc(NC(=O)OC(C)(C)C)cc2Cl)cc2cnc(N3CCN(c4ccncc4)CC3)nc21 | 8% | > 50% | 0% | > 50% | Active | Non-Toxic | Non-Toxic | inhibition [2]: Active; inhibition [3]: Active; inhibition [5]: Active; inhibition [8]: inactive; inhibition [11]: Active; inhibition [12]: Active |
| Cn1c(=O)c(-c2c(Cl)cccc2Cl)cc2cnc(N3CCNCC3)nc21 |  |  |  |  |  | Non-Toxic | Non-Toxic | inhibition (Mus musculus): Active; inhibition [2]: Active; inhibition [3]: Active; inhibition [5]: Active; inhibition [14]: Active; inhibition [8]: inactive; inhibition [11]: Active; inhibition [12]: Active |
| CSc1cccc(Nc2ncc3cc(-c4c(Cl)cccc4Cl)c(=O)n(C)c3n2)c1 |  |  |  |  |  |  |  | Activity [15]: Non-Toxic; Activity [16]: 99.5%; Activity (Homo sapiens [17]): 99.7% |
| Cn1c(=O)c(-c2c(Cl)cccc2Cl)cc2cnc(N3CCC(N4CCCCC4)CC3)nc21 |  |  |  |  | Active | Non-Toxic | Non-Toxic |  |
| CN1CCC(N2CCN(c3ncc4cc(-c5c(Cl)cc(NC(=O)C(C)(C)C)cc5Cl)c(=O)n(C)c4n3)CC2)CC1 | 8.9% | > 50% | 3.2% | > 50% | Active | Non-Toxic | Non-Toxic | inhibition [2]: Active; inhibition [3]: Active; inhibition [5]: Active; inhibition [8]: inactive; inhibition [11]: Active; inhibition [12]: Active |
| Cn1c(=O)c(-c2c(Cl)cccc2Cl)cc2cnc(N3CCN(Cc4ccccc4)CC3)nc21 |  |  |  |  | Active | Toxic | Non-Toxic |  |
| Cc1ccc(NC(=O)c2ccc(CN3CCN(C)CC3)cc2)cc1Nc1nccc(-c2cccnc2)n1 |  |  |  |  | Active |  |  |  |
| CN1CCC(N2CCN(c3ncc4cc(-c5c(Cl)cc(NC(=O)OC(C)(C)C)cc5Cl)c(=O)n(C)c4n3)CC2)CC1 | 10.4% | > 50% | 8.5% | > 50% | Active | Toxic | Non-Toxic |  |

Second part, led by results:

| Activity [1] | inhibition [4] | Activity (Homo sapiens [6]) | inhibition [7] | inhibition [13] | Compound | Activity [9] | Activity [10] | also measured |
| --- | --- | --- | --- | --- | --- | --- | --- | --- |
| 10.5% | > 50% | 20.8% | > 50% | Active | CN1CCC(N2CCN(c3ncc4cc(-c5c(Cl)cccc5Cl)c(=O)n(C)c4n3)CC2)CC1 | Non-Toxic | Non-Toxic |  |
|  |  |  |  | Active | CN1CCN(c2ncc3cc(-c4cc(Cl)cc(Cl)c4)c(=O)n(C)c3n2)CC1 | Non-Toxic | Non-Toxic |  |
|  |  |  |  | Active | CN1CCN(c2ncc3cc(-c4c(Cl)cc(NC(=O)C(C)(C)C)cc4Cl)c(=O)n(C)c3n2)CC1 | Non-Toxic | Non-Toxic |  |
|  |  |  |  | Active | Cl.Cn1c(=O)c(-c2c(Cl)cccc2Cl)cc2cnc(N3CCN(C4CCNCC4)CC3)nc21 | Non-Toxic | Non-Toxic |  |
